According to paper PMC4085604 (Scientific Reports, 2014):

B1: His6-trigger factor: trigger factor (N-terminal His-tag) (protein, UniProt P0A850 1-432, looked up)
Trigger factor: MQVSVETTQGLGRRVTITIAADSIETAVKSELVNVAKKVRIDGFRKGKVPMNIVAQRYGASVRQDVLGDLMSRNFIDAIIKEKINPAGAPTYVPGEYKLGEDFTYSVEFEVYPEVELQGLEAIEVEKPIVEVTDADVDGMLDTLRKQQATWKEKDGAVEAEDRVTIDFTGSVDGEEFEGGKASDFVLAMGQGRMIPGFEDGIKGHKAGEEFTIDVTFPEEYHAENLKGKAAKFAINLKKVEERELPELTAEFIKRFGVEDGSVEGLRAEVRKNMERELKSAIRNRVKSQAIEGLVKANDIDVPAALIDSEIDVLRRQAAQRFGGNEKQALELPRELFEEQAKRRVVVGLLLGEVIRTNELKADEERVKGLIEEMASAYEDPKEVIEFYSKNKELMDNMRNVALEEQAVEAVLAKAKVTEKETTFNELMNQQA
modifications: N-terminal His6 tag

Legend:
[1] = test system: BHQ-10-labeled anti-His-tag mAb “8-4-4”; assay: Homogeneous His6 detection assay; format: binding, mouse; conditions: for phosphorescence response, in words: increasing protein concentration, TRF after 90 s shaking; for detectability within total assay time, in words: total assay time of less than two minutes
How it was run: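 His6-tagged proteins (C- or N-terminal tag, or chemically His6-labeled BSA) in PBS pH 7.4 with 2 mg/mL BSA, or in E. coli lysate. Premixed with EuLH-HHRHH-NH2 donor peptide solution (40 nmol/L), then BHQ-10-labeled antibody solution (80 nmol/L) added. After 90 s shaking, read TRF at ex 370/em 616 nm. Triplicates. LOD is the lowest concentration whose mean exceeds blank plus 3 SD.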

[2] = test system: anti-His-tag mAb “8-4-4”; format: binding, mouse; conditions: inferred from FRET efficiency curve

Molecule | phosphorescence response, in words ([1]; n = 3) | affinity to the anti-His-tag antibody, in words [2] | detectability within total assay time, in words [1] | further results
Bovine serum albumin [BSA, reference compound] | no response | – | – | –
HHEHH-NH2 | – | full loss of affinity to the anti-His-tag antibody | – | –
HHHHH-NH2 | – | did not influence the FRET efficiency curve substantially, and therefore also not the affinity | – | –
HHHHHH-NH2 | – | strong and specific interaction between the peptide and the antibody | – | –
NPP3-His6: recombinant protein with C-terminal His-tag | – | – | could be detected highly significantly and semi-quantitatively | –
B1 | increasing phosphorescence intensities with increasing protein concentration | – | could be detected highly significantly and semi-quantitatively | detection limit ([1]; mass concentration, sample 50 μL + donor peptide EuLH-HHRHH-NH2 (10 μL, 40 nmol/L) + BHQ-10-mAb (40 μL, 80 nmol/L), PBS pH 7.4 with 2 mg/mL BSA, 90 s, n = 3, background plus 3x SD): 39 mg/L
